Paper PMC3366067 (Blood Cancer Journal, 2012)

Experiments:
MCP-1 = test: Plasma cytokine/chemokine analysis in SET-2 tumor-bearing mice; format: in vivo, mouse; settings: d18
Summary of the method: (§1)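 Plasma came from female SCID-beige mice bearing s.c. SET-2 tumors (5 × 10^6 cells) that had been dosed orally with the test compounds in the efficacy study. It was collected on d18, 3 h post-dose. A Luminex 32-plex mouse cytokine/chemokine panel measured the analytes. Comparators were uninoculated naive mice and vehicle-treated tumor-bearing mice.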

SET-2 xenografts = test: Subcutaneous SET-2 model of megakaryoblastic leukemia; format: in vivo, mouse; settings: d18
Summary of the method: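 Female SCID-beige mice (9 weeks; n=12 per group) were implanted s.c. with 5 × 10^6 SET-2 cells in Matrigel. From d33 post-implantation, they were dosed orally for 19 days (d0–d18), with separate doses at least 8 h apart. Tumor volume was measured by caliper as (w²×l)/2, and tumors were weighed at the end. Synergy was assessed by Clarke's CI, with <0 counted as synergy. Statistics used ANOVA/Dunnett.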

[1] = Pharmacokinetic analysis of pracinostat and pacritinib in plasma; format: in vivo, mouse; settings: d14 vs d1
pSTAT5 in SET-2 tumors = test: pSTAT5 levels in SET-2 tumors after chronic treatment; format: in vivo, mouse; settings: end of study
Summary of the method: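 SET-2 s.c. tumors came from female SCID-beige mice dosed orally d0–d18. They were excised on the last treatment day, 3 h post-dose, and lysed. pSTAT5 was measured by western blot and compared with vehicle-treated animals.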

[2] = tested on: pFLT3, FLT3 in MOLM-13 tumors; test: Western blot analysis of MOLM-13 tumors; format: in vivo, mouse; settings: chronic treatment with pacritinib alone, d7
[3] = tested on: IL-6, IP-10, KC and MIP-1α; test: Plasma cytokine/chemokine analysis in SET-2 tumor-bearing mice; format: in vivo, mouse
Summary of the method: as §1

MOLM-13 s.c. xenografts = test: Subcutaneous MOLM-13 xenograft model; format: in vivo, mouse; settings: for reduction in tumor weight: d7
Summary of the method: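 Female SCID mice (n=12 per group) were given 5 × 10^6 MOLM-13 cells s.c. with Matrigel. Treatment started on d11 and ran 8 days, all oral: 50 mg/kg pacritinib daily in the evenings and 75 mg/kg pracinostat every other day. On the last day, tumors were excised and weighed. Metastases to lungs, breast fat-pad and lymph nodes were counted. Statistics used ANOVA/Dunnett.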

[4] = Toxicokinetic studies in mice, single agent; format: in vivo; settings: data not shown
[5] = tested on: HL-60 cells engrafted orthotopically; test: Orthotopic AML model; format: in vivo, mouse
Summary of the method: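 Female SCID mice (n=6 per group) received 1 × 10^7 HL-60 cells i.v. in 100 μl serum-free medium. From d30, once disease was established, they were dosed with 125 mg/kg test compound thrice weekly by oral gavage at 10 ml/kg. Paralysis symptoms were scored. Blood counts were taken from tail blood with a hematology analyzer and compared with age-matched uninoculated SCID mice. Statistics used ANOVA/Bonferroni.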

[6] = tested on: panel of 11 AML cell lines; test: Cell proliferation assay; format: cell-based; settings: Homo sapiens, 48 h, read-out: IC50 on cell proliferation
Summary of the method: (§2)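 Cells were seeded at a predetermined optimal density in log phase and rested 2 h before treatment. They were then exposed for 48 h to test compound in 9 serial-dilution steps from 10 μM to 1.5 nM, with 0.1% solvent. Viability was read by CellTiter-Glo luminescence. At least three independent experiments were run in triplicate, and IC50 came from curve fitting.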

[7] = tested on: pJAK2, JAK2, pSTAT5 and STAT5 in JAK2 wt KARPAS 1106-P cells; test: Western blot of JAK-STAT signaling; format: cell-based; settings: data not shown
Summary of the method: (§3)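 Cells were treated with test compound at 125–500 nM for 24 h, then lysed. Western blots of 25 μg total lysate were probed for pJAK2 (Y1007/1008), JAK2, pSTAT5 (Y694) and STAT5. JAK2V617F lines were compared with JAK2 wt lines.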

HL-60 = test: Cell proliferation assay and in vitro synergy; format: cell-based; settings: Homo sapiens, HL-60, 48 h, read-out: IC50 on cell proliferation
Summary of the method: as §2

[8] = tested on: pFLT3, FLT3 and pSTAT5 in RS4;11 cells (wt FLT3); test: Western blot of FLT3 signaling; format: cell-based, human; settings: RS4;11, 24 h, compared with FLT3-ITD cell lines
Summary of the method: (§4)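 Cells were treated with test compound at graded concentrations for 24 h, then lysed. Western blots loaded 50 μg total lysate for pFLT3 (Y591) and FLT3, and 25 μg for the other proteins. Other antibodies were pSTAT5 (Y694) and STAT5. FLT3-ITD lines were compared with wt-FLT3 RS4;11 cells.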

[9] = tested on: pJAK2, JAK2, pSTAT5 and STAT5 in JAK2 wt 32D cells; test: Western blot of JAK-STAT signaling; format: cell-based, murine; settings: 125–500 nM for 24 h
Summary of the method: as §3

[10] = tested on: pFLT3 (Y591) in MV4-11 cells (FLT3-ITD); test: Western blot of FLT3 signaling; format: cell-based, human; settings: 500 nM, 24 h
Summary of the method: as §4

[11] = tested on: pJAK2, JAK2, pSTAT5 and STAT5 in JAK2^V617F mutant cells (HEL92.1.7 and SET-2); test: Western blot of JAK-STAT signaling; format: cell-based, human; settings: 125–500 nM for 24 h
Summary of the method: as §3

[12] = tested on: pFLT3 (Y591) in MOLM-13 cells (FLT3-ITD); test: Western blot of FLT3 signaling; format: cell-based, human; settings: 500 nM, 24 h
Summary of the method: as §4

HEL92.1.7 xenografts = test: Subcutaneous HEL92.1.7 xenograft model; format: in vivo, mouse; settings: HEL92.1.7 model, 75 or 125 mg/kg every other day for 17 days
Summary of the method: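 Female BALB/c nude mice (8–10 weeks; n=5 per group) were implanted s.c. in the right flank with 5 × 10^6 HEL92.1.7 cells in serum-free medium mixed 1:1 with Matrigel. From d18, they were dosed by oral gavage (10 ml/kg) at 75 or 125 mg/kg every other day for 17 days. Tumor volume was measured by caliper as (w²×l)/2.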

MV4-11 xenografts = test: Subcutaneous MV4-11 xenograft model; format: in vivo, mouse
Summary of the method: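 Female BALB/c nude mice (8–10 weeks; n=10 per group) were implanted s.c. in the right flank with 1 × 10^7 MV4-11 cells in serum-free medium mixed 1:1 with Matrigel. From d9, they received 25 or 50 mg/kg per day by oral gavage (10 ml/kg) for 21 days. Tumor volume was measured by caliper as (w²×l)/2. Statistics used ANOVA/Bonferroni.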

[13] = pacritinib 150 mg/kg twice daily

**Q.** With C1=C/COCc2cc(ccc2OCCN2CCCC2)Nc2nccc(n2)-c2cccc(c2)COC/1 [pacritinib] as the molecule, how does the “reduction of plasma MCP-1 levels” value (MCP-1; pacritinib single agent) read?
**A.** 10%

**Q.** And the “TGI (tumor volume)” value (SET-2 xenografts; [13])?
**A.** 61%

**Q.** And the “TGI on the basis of tumor weight” value (SET-2 xenografts; [13])?
**A.** 47%

**Q.** And the “increase in AUC after chronic dosing in combination” value ([1]; pacritinib)?
**A.** approximately four-fold

**Q.** What about the “increase in Cmax after chronic dosing in combination” value ([1]; pacritinib) of the same molecule?
**A.** approximately two-fold

**Q.** And the “decrease of pSTAT5 levels in tumors” value (pSTAT5 in SET-2 tumors; pacritinib 150 mg/kg twice daily, 3 h post dose)?
**A.** about 50%

**Q.** What about the “total levels of FLT3 in tumors” value [2] of the same molecule?
**A.** increased expression total levels of FLT3 significantly

**Q.** And the “plasma IL-6, IP-10, KC and MIP-1α” value ([3]; single-agent pacritinib)?
**A.** normalization

**Q.** What about the “reduction in tumor weight” value (MOLM-13 s.c. xenografts; pacritinib 50 mg/kg daily) of the same molecule?
**A.** 14.7%

**Q.** What about the “reduction of metastatic incidences” value (MOLM-13 s.c. xenografts; single-agent pacritinib) of the same molecule?
**A.** 60%

**Q.** What about the “increase in exposure following repeated dosing” value [4] of the same molecule?
**A.** two-fold

**Q.** With CCCCc1nc2cc(/C=C/C(=O)NO)ccc2n1CCN(CC)CC [pracinostat] as the molecule, how does the “reduction of plasma MCP-1 levels” value (MCP-1; pracinostat single agent) read?
**A.** 40%

**Q.** What about the numbers of platelets ([5]; 125 mg/kg thrice weekly) of the same molecule?
**A.** without significantly reducing

**Q.** And the “delay of the disease onset” value ([5]; 125 mg/kg thrice weekly from d30)?
**A.** 17 days

**Q.** And the “blood counts (white blood counts, lymphocyte counts)” value ([5]; 125 mg/kg thrice weekly, d15 of the study)?
**A.** normalizing blood counts to the levels of disease-free mice

**Q.** And the “reduction of death caused by progressive AML” value ([5]; 125 mg/kg thrice weekly, study d24)?
**A.** 50%

**Q.** And the IC50 [6]?
**A.** 70 to 560 nM

**Q.** What about the “TGI on the basis of tumor weight” value (SET-2 xenografts; pracinostat 75 mg/kg q.o.d) of the same molecule?
**A.** 42.5%

**Q.** What about the “pJAK2, JAK2, pSTAT5 and STAT5 protein levels” value [7] of the same molecule?
**A.** remained unaffected

**Q.** And the IC50 (HL-60)?
**A.** 70 nM

**Q.** And the “pharmacokinetic parameters after 14 days of co-administration with pacritinib” value ([1]; pracinostat)?
**A.** similar

**Q.** And the “levels of pFLT3 and FLT3, and pSTAT5” value [8]?
**A.** reduced, but to a lesser extent

**Q.** What about the “pJAK2, JAK2, pSTAT5 and STAT5 protein levels” value [9] of the same molecule?
**A.** remained unaffected

**Q.** And the “pFLT3 (Y591) level” value [10]?
**A.** near-total ablation

**Q.** What about the “pSTAT5 levels in tumors compared with vehicle treated animals” value (pSTAT5 in SET-2 tumors; pracinostat 75 mg/kg every other day) of the same molecule?
**A.** increased pSTAT5 levels

**Q.** And the “pJAK2 (Y1007/08) and pSTAT5 (Y694) levels, total JAK2 and STAT5 protein” value [11]?
**A.** decreased

**Q.** What about the “pFLT3 (Y591) level” value [12] of the same molecule?
**A.** near-total ablation

**Q.** What about the “plasma IL-6, IP-10, KC and MIP-1α” value ([3]; single-agent pracinostat) of the same molecule?
**A.** normalization

**Q.** And the “reduction in tumor weight” value (MOLM-13 s.c. xenografts; pracinostat 75 mg/kg q.o.d)?
**A.** 19.2%

**Q.** And the “reduction of metastatic incidences” value (MOLM-13 s.c. xenografts; single-agent pracinostat)?
**A.** 50%

**Q.** And the “maximum body weight loss” value (HEL92.1.7 xenografts)?
**A.** 4.7%

**Q.** And the “Complete tumor regression at the end of the treatment” value (MV4-11 xenografts; 50 mg/kg per day for 21 days)?
**A.** 6 out of 10

**Q.** What about the “maximum body weight loss” value (MV4-11 xenografts; MV4-11 model, 25 or 50 mg/kg per day for 21 days) of the same molecule?
**A.** 7%
